Experiments:
[1] = biological target: Tyrosine-protein kinase SYK (Homo sapiens, UniProt P43405)
[2] = biological target: Voltage-gated inwardly rectifying potassium channel KCNH2 (Homo sapiens, UniProt Q12809); test: Inhibition of human ERG expressed in CHO cells by automated Qpatch clamp assay; assay type: cell-based
[3] = biological target: hERG (KCNH2) (Homo sapiens, UniProt Q12809); test: Inhibition of human ERG at 10 uM by manual patch clamp assay relative to control
[4] = Clearance in Sprague-Dawley rat at 1 mg/kg, iv and 3 mg/kg, po administered as cassette dosing; assay type: ADME, organism-based; conditions: in vivo
Outline: (§1)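 Rat PK: i.v. 1 mg/kg in NMP/PEG200 (3:7); p.o. 3 mg/kg in CMC/water/Tween (0.5:99:0.5). Exposure values dose normalized.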

[5] = Mean residence time in Sprague-Dawley rat at 1 mg/kg, iv and 3 mg/kg, po administered as cassette dosing; assay type: ADME, organism-based; conditions: in vivo
Outline: (§2)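 Rats were dosed i.v. at 1 mg/kg in NMP/PEG200 (3:7) and p.o. at 3 mg/kg in CMC/water/Tween (0.5:99:0.5). PK parameters were derived from blood concentration–time curves for both routes.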

[6] = system: Rattus norvegicus; test: Dose normalized AUC in Sprague-Dawley rat at 3 mg/kg, po administered as cassette dosing; assay type: ADME, organism-based; parameters: dose 3 mg/kg, route oral; conditions: in vivo
Outline: as §1

[7] = Oral bioavailability in Sprague-Dawley rat at 3 mg/kg administered as cassette dosing; assay type: ADME, organism-based; conditions: in vivo
Outline: as §2

[8] = system: Rattus norvegicus; test: Dose normalized Cmax in Sprague-Dawley rat at 1 mg/kg, iv and 3 mg/kg, po administered as cassette dosing; assay type: ADME, organism-based; conditions: in vivo
Outline: as §1

[9] = system: Canis familiaris; test: Dose normalized AUC in Beagle dog at 0.3 mg/kg, po; assay type: ADME, organism-based, Canis lupus familiaris; parameters: dose 0.3 mg/kg, route oral; conditions: in vivo
Outline: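 One-in-one dosing in Beagle dogs: i.v. 0.1 mg/kg in NMP/PEG200 (3:7); p.o. 0.3 mg/kg in MC/water (0.5:99.5). Exposure values dose normalized.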

[10] = biological target: Mitotic checkpoint serine/threonine-protein kinase BUB1 (Homo sapiens, UniProt O43683); test: Competitive binding affinity to human BUB1
[11] = biological target: Interleukin-1 receptor-associated kinase 1 (Homo sapiens, UniProt P51617); test: Competitive binding affinity to human IRAK1
[12] = biological target: Tyrosine-protein kinase JAK2 (Homo sapiens, UniProt O60674); test: Competitive binding affinity to human JAK2
[13] = biological target: T1, Mitogen-activated protein kinase kinase kinase 2 (Homo sapiens, UniProt Q9Y2U5); test: Competitive binding affinity to human MAP3K2
T1 sequence (Q9Y2U5 whole entry): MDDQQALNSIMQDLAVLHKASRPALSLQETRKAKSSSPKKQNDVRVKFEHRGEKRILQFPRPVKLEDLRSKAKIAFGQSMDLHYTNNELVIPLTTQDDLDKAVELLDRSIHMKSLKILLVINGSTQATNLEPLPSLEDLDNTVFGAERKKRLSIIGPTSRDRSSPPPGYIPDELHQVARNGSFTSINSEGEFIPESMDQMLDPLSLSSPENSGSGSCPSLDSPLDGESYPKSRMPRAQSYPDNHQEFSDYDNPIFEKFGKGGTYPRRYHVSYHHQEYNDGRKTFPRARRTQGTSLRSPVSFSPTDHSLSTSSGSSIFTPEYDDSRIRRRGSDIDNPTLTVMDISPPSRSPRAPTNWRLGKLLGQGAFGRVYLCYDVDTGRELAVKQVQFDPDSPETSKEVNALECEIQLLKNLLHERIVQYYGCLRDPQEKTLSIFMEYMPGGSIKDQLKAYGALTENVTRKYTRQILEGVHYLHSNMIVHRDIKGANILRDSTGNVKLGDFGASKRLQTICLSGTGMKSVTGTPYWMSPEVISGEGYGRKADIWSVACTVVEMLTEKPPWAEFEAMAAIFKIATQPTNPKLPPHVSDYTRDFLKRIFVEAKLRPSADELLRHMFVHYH

[14] = biological target: Proto-oncogene tyrosine-protein kinase ROS (Homo sapiens, UniProt P08922); test: Competitive binding affinity to human ROS1
Sequence of Proto-oncogene tyrosine-protein kinase ROS (P08922 whole entry): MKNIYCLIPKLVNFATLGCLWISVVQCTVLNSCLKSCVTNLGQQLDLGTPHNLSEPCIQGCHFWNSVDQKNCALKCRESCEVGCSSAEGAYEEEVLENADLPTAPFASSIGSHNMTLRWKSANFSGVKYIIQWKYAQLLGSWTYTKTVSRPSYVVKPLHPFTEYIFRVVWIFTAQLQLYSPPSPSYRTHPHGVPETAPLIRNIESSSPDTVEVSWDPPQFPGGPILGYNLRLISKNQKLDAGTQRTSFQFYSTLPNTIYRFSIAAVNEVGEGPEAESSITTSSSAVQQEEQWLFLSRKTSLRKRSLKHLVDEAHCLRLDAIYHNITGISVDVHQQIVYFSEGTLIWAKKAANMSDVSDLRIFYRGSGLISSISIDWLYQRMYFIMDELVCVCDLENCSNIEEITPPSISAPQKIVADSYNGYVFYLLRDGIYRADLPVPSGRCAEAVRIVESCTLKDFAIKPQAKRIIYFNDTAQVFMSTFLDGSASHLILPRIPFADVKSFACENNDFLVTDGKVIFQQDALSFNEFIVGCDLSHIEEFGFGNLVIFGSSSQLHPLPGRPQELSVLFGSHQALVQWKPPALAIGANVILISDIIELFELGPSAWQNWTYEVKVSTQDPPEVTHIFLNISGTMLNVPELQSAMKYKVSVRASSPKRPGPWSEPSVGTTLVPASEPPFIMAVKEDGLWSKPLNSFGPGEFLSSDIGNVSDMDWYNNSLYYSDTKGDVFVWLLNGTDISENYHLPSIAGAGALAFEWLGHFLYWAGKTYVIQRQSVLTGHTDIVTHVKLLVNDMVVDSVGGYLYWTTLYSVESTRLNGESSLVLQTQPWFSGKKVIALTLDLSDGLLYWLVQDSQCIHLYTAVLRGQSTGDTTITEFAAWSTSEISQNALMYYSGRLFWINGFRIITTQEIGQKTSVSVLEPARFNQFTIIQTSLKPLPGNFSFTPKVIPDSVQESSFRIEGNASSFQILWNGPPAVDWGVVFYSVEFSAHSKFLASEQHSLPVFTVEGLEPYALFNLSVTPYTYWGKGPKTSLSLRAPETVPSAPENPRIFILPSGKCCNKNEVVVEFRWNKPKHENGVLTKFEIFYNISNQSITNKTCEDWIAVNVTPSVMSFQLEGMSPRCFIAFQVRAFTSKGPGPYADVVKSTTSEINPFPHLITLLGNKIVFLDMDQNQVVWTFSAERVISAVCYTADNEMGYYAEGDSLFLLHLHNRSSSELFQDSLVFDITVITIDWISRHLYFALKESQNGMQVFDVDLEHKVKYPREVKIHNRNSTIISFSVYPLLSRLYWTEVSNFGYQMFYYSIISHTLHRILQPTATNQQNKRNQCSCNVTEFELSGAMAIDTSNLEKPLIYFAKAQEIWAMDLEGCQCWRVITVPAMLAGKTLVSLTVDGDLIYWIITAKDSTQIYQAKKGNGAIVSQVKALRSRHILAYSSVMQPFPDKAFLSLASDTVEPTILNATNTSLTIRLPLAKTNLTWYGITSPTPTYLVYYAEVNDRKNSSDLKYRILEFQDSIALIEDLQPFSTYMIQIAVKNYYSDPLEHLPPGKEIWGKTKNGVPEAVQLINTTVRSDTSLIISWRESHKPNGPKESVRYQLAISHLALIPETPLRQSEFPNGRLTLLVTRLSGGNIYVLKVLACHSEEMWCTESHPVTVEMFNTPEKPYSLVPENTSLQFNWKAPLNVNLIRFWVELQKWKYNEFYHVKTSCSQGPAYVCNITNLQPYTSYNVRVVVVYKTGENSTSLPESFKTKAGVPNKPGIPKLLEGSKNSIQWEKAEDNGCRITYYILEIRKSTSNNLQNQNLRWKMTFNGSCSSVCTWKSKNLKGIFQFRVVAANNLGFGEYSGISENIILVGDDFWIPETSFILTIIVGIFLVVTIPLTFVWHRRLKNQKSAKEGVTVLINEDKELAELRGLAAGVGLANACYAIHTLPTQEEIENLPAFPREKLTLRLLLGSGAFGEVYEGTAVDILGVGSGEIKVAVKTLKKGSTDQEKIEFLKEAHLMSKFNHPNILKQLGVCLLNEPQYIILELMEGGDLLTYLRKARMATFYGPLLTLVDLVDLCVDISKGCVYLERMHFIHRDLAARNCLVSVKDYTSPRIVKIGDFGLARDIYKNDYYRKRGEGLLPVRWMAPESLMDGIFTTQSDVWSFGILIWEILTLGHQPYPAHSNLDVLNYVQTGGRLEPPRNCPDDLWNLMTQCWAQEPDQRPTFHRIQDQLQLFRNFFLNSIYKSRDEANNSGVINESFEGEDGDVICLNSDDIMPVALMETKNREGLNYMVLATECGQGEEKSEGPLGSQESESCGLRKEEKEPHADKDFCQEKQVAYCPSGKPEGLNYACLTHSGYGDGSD

[15] = biological target: T2, Tyrosine-protein kinase ZAP-70 (Homo sapiens, UniProt P43403); test: Inhibition of human ZAP70
T2 sequence (P43403 whole entry): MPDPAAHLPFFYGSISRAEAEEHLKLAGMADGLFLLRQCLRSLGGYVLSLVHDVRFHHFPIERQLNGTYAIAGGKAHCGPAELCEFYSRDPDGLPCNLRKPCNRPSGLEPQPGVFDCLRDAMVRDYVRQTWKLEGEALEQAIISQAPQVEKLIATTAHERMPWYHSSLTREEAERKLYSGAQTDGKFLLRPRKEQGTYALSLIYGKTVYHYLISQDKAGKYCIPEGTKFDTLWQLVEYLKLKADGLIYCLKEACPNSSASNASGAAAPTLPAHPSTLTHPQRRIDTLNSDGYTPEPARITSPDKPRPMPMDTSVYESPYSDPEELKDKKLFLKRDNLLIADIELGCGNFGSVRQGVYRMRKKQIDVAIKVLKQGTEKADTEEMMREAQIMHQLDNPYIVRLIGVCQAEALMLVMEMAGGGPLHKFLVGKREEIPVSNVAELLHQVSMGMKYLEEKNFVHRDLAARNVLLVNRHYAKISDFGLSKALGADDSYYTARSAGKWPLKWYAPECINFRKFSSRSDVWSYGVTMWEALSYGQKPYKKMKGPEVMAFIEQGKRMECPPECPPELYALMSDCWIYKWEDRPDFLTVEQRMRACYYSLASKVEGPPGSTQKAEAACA

[16] = system: Rattus norvegicus; test: In vivo inhibition of Syk in Lewis rat assessed as reduction in FcgR-induced SLP76 phosphorylation in peripheral blood monocytes at 22 mg/kg, po measured after 2 hrs relative to vehicle-treated control; assay type: functional
Outline: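 Single oral dose of 22 mg/kg to Lewis rats; blood sampled at 2, 4 and 24 h after dosing for compound level and ex vivo FcγR-induced phospho-SLP76 in peripheral blood monocytes.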

[17] = Drug uptake in blood of Lewis rat collagen-induced arthritis model at 10 mg/kg, po qd administered on day 15 post immunization measured at 4 hrs on day 18; assay type: ADME, organism-based; parameters: dose 10 mg/kg, route oral; conditions: read-out: Drug uptake
Outline: (§3)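 Collagen-arthritic Lewis rats given 3, 10 or 30 mg/kg p.o. once daily from day 15; blood levels measured on day 18 (third day of treatment) at 4, 8 and 24 h after dosing.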

[18] = Drug uptake in blood of Lewis rat collagen-induced arthritis model at 30 mg/kg, po qd administered on day 15 post immunization measured at 4 hrs on day 18; assay type: ADME, organism-based; parameters: dose 30 mg/kg, route oral; conditions: read-out: Drug uptake
Outline: as §3

[19] = Drug uptake in blood of Lewis rat collagen-induced arthritis model at 3 mg/kg, po qd administered on day 15 post immunization measured at 8 hrs on day 18; assay type: ADME, organism-based; parameters: dose 3 mg/kg, route oral; conditions: read-out: Drug uptake
Outline: as §3

[20] = Drug uptake in blood of Lewis rat collagen-induced arthritis model at 30 mg/kg, po qd administered on day 15 post immunization measured at 24 hrs on day 18; assay type: ADME, organism-based; parameters: dose 30 mg/kg, route oral; conditions: read-out: Drug uptake
Outline: as §3

[21] = species on record: Canis familiaris; test: Hepatotoxicity in dog assessed as bile plugs measured for 4 weeks by GLP study; assay type: toxicity, organism-based, Canis lupus familiaris; conditions: in vivo, 672 h
[22] = species on record: Canis familiaris; test: Hepatotoxicity in dog assessed as portal inflammation measured for 4 weeks by GLP study; assay type: toxicity, organism-based, Canis lupus familiaris; conditions: in vivo, 672 h
[23] = species on record: Rattus norvegicus; test: Drug metabolism in rat; assay type: ADME, organism-based; conditions: in vivo

Sequence of Voltage-gated inwardly rectifying potassium channel KCNH2 (Q12809 whole entry): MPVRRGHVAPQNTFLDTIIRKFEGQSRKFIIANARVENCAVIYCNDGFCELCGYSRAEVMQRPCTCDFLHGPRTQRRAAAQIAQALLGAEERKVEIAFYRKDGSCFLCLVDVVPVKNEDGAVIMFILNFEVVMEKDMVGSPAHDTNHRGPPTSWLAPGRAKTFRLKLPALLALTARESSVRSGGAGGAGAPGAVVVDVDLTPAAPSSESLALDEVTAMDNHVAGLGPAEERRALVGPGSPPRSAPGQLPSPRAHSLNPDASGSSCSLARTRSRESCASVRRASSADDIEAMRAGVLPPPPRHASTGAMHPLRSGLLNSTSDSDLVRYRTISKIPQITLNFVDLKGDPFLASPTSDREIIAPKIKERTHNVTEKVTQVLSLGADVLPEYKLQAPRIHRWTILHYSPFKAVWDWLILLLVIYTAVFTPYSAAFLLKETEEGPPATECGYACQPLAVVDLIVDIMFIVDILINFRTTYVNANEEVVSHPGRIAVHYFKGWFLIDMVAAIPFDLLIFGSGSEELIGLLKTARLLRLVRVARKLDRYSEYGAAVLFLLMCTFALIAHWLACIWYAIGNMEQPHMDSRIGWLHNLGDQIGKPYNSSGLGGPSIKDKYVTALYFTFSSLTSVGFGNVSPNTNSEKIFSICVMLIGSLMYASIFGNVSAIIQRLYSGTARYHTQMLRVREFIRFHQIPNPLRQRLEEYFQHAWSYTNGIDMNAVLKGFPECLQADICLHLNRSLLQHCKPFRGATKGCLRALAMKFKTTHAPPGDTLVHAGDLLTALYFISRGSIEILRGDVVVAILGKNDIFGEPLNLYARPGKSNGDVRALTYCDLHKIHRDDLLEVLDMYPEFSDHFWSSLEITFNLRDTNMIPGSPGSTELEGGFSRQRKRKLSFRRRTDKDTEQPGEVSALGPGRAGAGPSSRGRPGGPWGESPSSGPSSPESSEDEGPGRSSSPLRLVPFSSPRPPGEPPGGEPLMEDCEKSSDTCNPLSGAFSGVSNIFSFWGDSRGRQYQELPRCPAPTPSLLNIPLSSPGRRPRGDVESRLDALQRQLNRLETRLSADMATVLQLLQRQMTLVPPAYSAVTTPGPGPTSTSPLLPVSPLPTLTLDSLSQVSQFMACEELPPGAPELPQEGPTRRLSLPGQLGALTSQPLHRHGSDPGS
Sequence of hERG (KCNH2) (Q12809 whole entry): as above

`NC(=O)c1nnc(N[C@@H]2CCCC[C@@H]2N)nc1Nc1cccc2cc[nH]c12` gave an IC50 [1] of 35 nM, an IC50 [2] of 25900 nM and an inhibition at 10 µM [3] of 0%. For the same compound, the clearance [4] was 31 mL/min/kg, the MRT [5] was 8.7 h and the AUC/dose [6] was 877 nM·h. For the same compound, the bioavailability [7] was 60%, the Cmax/dose [8] was 80 nM and the AUC/dose [9] was 1836 nM·h. For the same compound, the Kd [10] was 240 nM, the Kd [11] was 67 nM and the Kd [12] was 53 nM. For the same compound, the Kd [13] was 140 nM, the Kd [14] was 120 nM and the IC50 [15] was 251 nM. For the same compound, the inhibition in vivo at 22 mg/kg [16] was 90%, the concentration at 4 h [17] was 866 nM and the concentration at 4 h [18] was 2890 nM. For the same compound, the concentration at 8 h [19] was 65 nM, the concentration at 24 h [20] was 461 nM and the Activity [21] was “Toxic”. For the same compound, the Activity [22] was “Toxic” and the Drug metabolism [23] was “metabolite_notdetected”.
